The record followed here is ChEMBL document CHEMBL3774372, “Design, physico-chemical properties and biological evaluation of some new N-[(phenoxy)alkyl]- and N-{2-[2-(phenoxy)ethoxy]ethyl}aminoalkanols as anticonvulsant agents” (Bioorg Med Chem, 2016).

Assay [1] in a line: Displacement of [3H]TCP from rat cerebral cortex PCP receptor. It is filed as tissue-based. The method, boiled down: (§1)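 Radioligand binding on rat cerebral cortex preparations: [35S]TBPS (GABA-gated Cl⁻ channel), [125I]apamin (SKCa), [3H]batrachotoxinin (Na⁺ site 2), [35S]dATPαS (P2Y), [3H]TCP (PCP), [3H]flunitrazepam (central BZD).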
The nature of assay [2]: Displacement of [35S]dATPalpha S from rat cerebral cortex P2Y receptor. Type of assay: tissue-based. The method, boiled down:
as §1
Background: Displacement assays read how much labelled ligand stays bound in the presence of the test substance.

Assay [3] addresses Muscarinic acetylcholine receptor M5 (Homo sapiens, UniProt P08912). Briefly: Displacement of [3H]4-DAMP from human recombinant muscarinic M5 receptor expressed in CHO cells. Type of assay: cell-based.
Assay [4] is described as follows: Displacement of [3H]alpha,beta-MeATP from rat urinary bladder P2X receptor.

Chain of Muscarinic acetylcholine receptor M5 (P08912 whole entry): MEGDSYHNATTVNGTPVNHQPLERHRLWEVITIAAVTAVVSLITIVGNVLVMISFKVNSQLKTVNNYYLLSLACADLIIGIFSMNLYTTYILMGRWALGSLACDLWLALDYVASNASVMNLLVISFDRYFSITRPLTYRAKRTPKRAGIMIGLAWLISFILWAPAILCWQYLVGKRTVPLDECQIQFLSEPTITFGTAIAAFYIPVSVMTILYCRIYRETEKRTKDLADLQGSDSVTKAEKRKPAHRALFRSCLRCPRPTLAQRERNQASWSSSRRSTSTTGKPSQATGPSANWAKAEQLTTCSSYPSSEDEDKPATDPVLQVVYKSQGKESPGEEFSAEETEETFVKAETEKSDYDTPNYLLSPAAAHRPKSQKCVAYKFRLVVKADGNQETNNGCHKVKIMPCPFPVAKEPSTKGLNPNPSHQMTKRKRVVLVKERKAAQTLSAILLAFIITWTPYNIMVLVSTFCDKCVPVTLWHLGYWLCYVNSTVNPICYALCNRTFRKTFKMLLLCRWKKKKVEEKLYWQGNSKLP

Usually IC50 stands for the point on the concentration scale where inhibition reaches its midpoint. Take `C[C@]12N[C@H](Cc3ccccc31)c1ccccc12` [DIZOCILPINE]: in assay [1], the IC50 is 4.6 nM. `Nc1ncnc2c1ncn2[C@@H]1O[C@H](COP(O)(=S)OP(=O)(O)OP(=O)(O)O)[C@@H](O)[C@H]1O` (some centres undefined) yielded an IC50 in assay [2] of 29 nM. Take `C[N+]1(C)CCC(OC(=O)C(c2ccccc2)c2ccccc2)CC1` [4-DAMP]: the IC50 in assay [3] amounted to 0.32 nM. With `Nc1ncnc2c1ncn2[C@@H]1O[C@H](COP(=O)(O)CP(=O)(O)OP(=O)(O)O)[C@@H](O)[C@H]1O` [DIPHOSPHOMETHYLPHOSPHONIC ACID ADENOSYL ESTER], in assay [4], the IC50 came to 1.9 nM.
